Experimental findings from ChEMBL document CHEMBL4715754, “Slowing down fat digestion and absorption by an oxadiazolone inhibitor targeting selectively gastric lipolysis” (2016) are described below.

SMILES strings stand for the structures.

In assay [1] the target is T1, Pancreatic lipase-related protein 2 (Cavia porcellus) (UniProt P81139).
T1 sequence (whole entry): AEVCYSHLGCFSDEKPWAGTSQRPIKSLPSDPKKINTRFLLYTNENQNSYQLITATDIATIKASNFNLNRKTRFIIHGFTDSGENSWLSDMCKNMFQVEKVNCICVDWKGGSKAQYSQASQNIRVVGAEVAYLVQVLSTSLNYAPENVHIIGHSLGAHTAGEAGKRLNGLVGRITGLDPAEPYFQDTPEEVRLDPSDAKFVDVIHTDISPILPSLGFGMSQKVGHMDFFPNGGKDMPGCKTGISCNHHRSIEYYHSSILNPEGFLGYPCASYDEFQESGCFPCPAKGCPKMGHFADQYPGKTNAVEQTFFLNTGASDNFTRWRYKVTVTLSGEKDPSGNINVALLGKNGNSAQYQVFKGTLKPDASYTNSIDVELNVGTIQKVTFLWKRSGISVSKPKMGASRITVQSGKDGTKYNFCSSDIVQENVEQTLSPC
The assay is described as follows: Inhibition of recombinant guinea pig PL-RP2 expressed in Aspergillus oryzae preincubated for 1 hr at 25 degreeC.

The target in assay [2] is T2, Gastric triacylglycerol lipase (Canis lupus familiaris) (UniProt P80035).
T2 sequence (whole entry): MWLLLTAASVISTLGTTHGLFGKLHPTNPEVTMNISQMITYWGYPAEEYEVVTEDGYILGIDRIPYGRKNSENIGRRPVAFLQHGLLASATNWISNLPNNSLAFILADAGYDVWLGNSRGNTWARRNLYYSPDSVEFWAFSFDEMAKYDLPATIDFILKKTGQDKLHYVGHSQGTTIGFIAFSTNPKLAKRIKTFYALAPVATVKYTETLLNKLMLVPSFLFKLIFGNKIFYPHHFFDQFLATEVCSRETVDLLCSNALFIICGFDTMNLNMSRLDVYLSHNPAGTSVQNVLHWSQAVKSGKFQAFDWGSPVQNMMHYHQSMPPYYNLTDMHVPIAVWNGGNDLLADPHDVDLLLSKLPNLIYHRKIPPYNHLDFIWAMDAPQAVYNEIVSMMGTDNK
The assay is described as follows: Inhibition of recombinant dog gastric lipase at 20:1 molar excess compound concentration preincubated for 30 mins at 25 degreeC relative to control.

In assay [3] the target is T2, Gastric triacylglycerol lipase (Canis lupus familiaris). The experiment in a line: Inhibition of recombinant dog gastric lipase at 4:1 molar excess compound concentration preincubated for 30 mins at 25 degreeC relative to control.
Assay [4] deals with T1, Pancreatic lipase-related protein 2 (Cavia porcellus). The assay is described as follows: Inhibition of recombinant guinea pig PL-RP2 expressed in Aspergillus oryzae assessed as residual activity by measuring half-inactivation time at 2:1 molar excess compound concentration preincubated for 1 hr at 25 degreeC. The method in brief:
(§1)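 Enzyme pre-incubated with inhibitor (DMSO stock) at fixed molar excess for 1 h at 25 °C without substrate: hCEH x_I=4 (1 mM NaTDC assay), RLL and DGL x_I=20 with 4 mM NaTDC, GPLRP2 x_I=2 with 2 mM NaTDC. Residual activity sampled at intervals by pH-stat on tributyrin emulsion at 37 °C; t1/2 taken at 50% residual activity. DMSO-only controls; at least triplicate.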

Assay [5] deals with T3, Gastric triacylglycerol lipase (Rattus norvegicus) (UniProt P04634).
T3 sequence (whole entry): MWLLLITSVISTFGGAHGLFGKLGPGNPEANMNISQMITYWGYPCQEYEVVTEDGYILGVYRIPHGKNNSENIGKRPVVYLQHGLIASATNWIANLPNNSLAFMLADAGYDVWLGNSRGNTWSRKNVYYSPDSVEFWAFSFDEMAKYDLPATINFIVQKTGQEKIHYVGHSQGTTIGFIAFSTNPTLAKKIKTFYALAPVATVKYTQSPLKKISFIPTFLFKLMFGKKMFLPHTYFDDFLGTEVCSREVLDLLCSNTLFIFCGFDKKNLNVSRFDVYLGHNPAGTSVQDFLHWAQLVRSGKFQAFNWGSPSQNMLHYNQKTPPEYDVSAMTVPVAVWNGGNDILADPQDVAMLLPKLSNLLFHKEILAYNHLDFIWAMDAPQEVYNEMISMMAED
The experiment in a line: Inhibition of rat lingual lipase assessed as residual activity by measuring half-inactivation time at 20:1 molar excess compound concentration preincubated for 1 hr at 25 degreeC. The gist of the method: as §1

Assay [6] deals with T4, Pancreatic triacylglycerol lipase (Sus scrofa) (UniProt P00591).
T4 sequence (whole entry): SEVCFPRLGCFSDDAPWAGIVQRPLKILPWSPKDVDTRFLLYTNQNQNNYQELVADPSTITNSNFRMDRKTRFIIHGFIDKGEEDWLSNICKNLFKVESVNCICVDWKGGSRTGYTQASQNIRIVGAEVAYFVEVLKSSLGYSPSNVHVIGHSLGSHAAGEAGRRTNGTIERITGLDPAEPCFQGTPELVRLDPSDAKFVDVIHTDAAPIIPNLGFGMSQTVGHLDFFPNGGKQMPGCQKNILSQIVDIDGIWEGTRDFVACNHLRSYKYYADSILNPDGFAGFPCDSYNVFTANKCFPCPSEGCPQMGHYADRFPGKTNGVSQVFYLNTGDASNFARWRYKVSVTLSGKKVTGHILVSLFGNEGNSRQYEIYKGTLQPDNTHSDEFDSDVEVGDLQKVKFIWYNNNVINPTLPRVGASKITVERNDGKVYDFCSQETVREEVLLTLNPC
The assay is described as follows: Inhibition of porcine pancreatic lipase assessed as residual activity at 4.1 mg/ml under duodenal phase at pH 6.5 using solid test meal measured after 30 to 90 mins relative to control. Conditions: time 30-90 min.

The next assay has as its system Rattus norvegicus. The experiment in a line: Inhibition of lipolysis in mesenteric lymph duct-cannulated Wistar rat model assessed as decrease in intestinal lipid absorption at 5.3 mg/kg supplemented with olive oil emulsion and measured after 6 hrs relative to control. Further details: scale not given: the % may be the effect or the level left. It is filed as functional. The gist of the method:
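Male Wistar rats (8 weeks, 300-350 g), fat-free diet 24 h, mesenteric lymph duct cannulated under ketamine/xylazine. Given 0.8 mL olive oil emulsion (530 mg fatty acids) premixed with inhibitor at 5.3 mg/kg by mouth, then 0.5 mL water. Lymph collected over 24 h; total fatty acids by GC-FID of methyl esters. 7 rats per group; one-way ANOVA with Fisher's test.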

Assay [7] concerns the target T2, Gastric triacylglycerol lipase (Canis lupus familiaris). The experiment in a line: Inhibition of recombinant dog gastric lipase assessed as lipolysis level at 4.9 mg/ml under gastric phase at pH 5.5 using solid test meal measured up to 30 mins (reference value: 13 +/- 1.2 %). Set-up: scale not given: the % may be the effect or the level left. Particulars: time min <=30. The method in brief:
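In vitro two-phase digestion at 37 °C, 1,000 rpm: 15 mL liquid or solid test meal (506 mg TAG) was premixed with 7.262 µmol inhibitor in DMSO (DMSO-only control). Gastric phase: DGL 17 µg/mL final, pH 5.5. Duodenal phase from 30 min: pancreatic extract plus bovine bile added (PPL 250 µg/mL, bile salts 4.0 mM), pH 6.25. Lipids in samples were quantified by TLC-FID; LL% is (MAG+FFA) relative to 3×initial TAG; n = 3.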

Assay [8] concerns the target T4, Pancreatic triacylglycerol lipase (Sus scrofa). Particulars: dose 4.9 mg/ml, time 30-90 min.

In general, inhibition refers to the share of the control response that was lost under treatment.

For `O=c1oc(OCCOCc2ccccc2)nn1-c1cccc(Oc2ccccc2)c1`, in assay [1], the XI50 amounted to 0.64 molar excess. Also, the inhibition in [2] stood at 91.5%; in assay [3], 87.6%. Moreover, the T1/2 in assay [4] was 31.2 s; in assay [5] it was 297 s. In addition, the Activity in assay [6] is 94.9%; in the assay with Rattus norvegicus, -9.1%.

`CCCCCCCCCCC[C@@H](C[C@@H]1OC(=O)[C@H]1CCCCCC)OC(=O)[C@@H](CC(C)C)NC=O`: the XI50 in assay [1] was 0.53 molar excess. The results for the T1/2 in [4] and in assay [5] were 24 s and 23.4 s, respectively. Moreover, the Activity in [7] is 2.1%; in the assay with Rattus norvegicus, -37.4%. This compound displayed an inhibition in assay [8] of 85.2%.
